In ChEMBL document CHEMBL1150617, “New and biologically active imidazole alkaloids from two sponges of the genus Leucetta” (2002):
Converted amounts (≈) assume the structure as drawn. The source made the active and inactive calls. No cut-off for these calls is given here.

Tests used:
[1] = system: [Chlorella] fusca; experiment: Antialgal activity against 'Chlorella' fusca at 50 ug; format: functional, organism-based; settings: Scenedesmus fuscus
How it was run: (§1)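 Agar diffusion assay against bacteria (Bacillus megaterium, Escherichia coli), fungi (Microbotryum violaceum, Eurotium repens, Mycotypha microsporum) and the green microalga Chlorella fusca.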

[2] = system: Aspergillus pseudoglaucus; experiment: Antifungal activity against Eurotium repens at 50 ug; format: functional, organism-based; how it was run: as §1
[3] = system: Mycotypha microspora; experiment: Antifungal activity against Mycotypha microspora at 50 ug; format: functional, organism-based; how it was run: as §1
[4] = system: Priestia megaterium; experiment: Antibacterial activity against Bacillus megaterium at 50 ug; format: functional, organism-based; how it was run: as §1
[5] = system: Microbotryum violaceum; experiment: Antifungal activity against Microbotryum violaceum at 50 ug; format: functional, organism-based; how it was run: as §1
[6] = system: Escherichia coli; experiment: Antibacterial activity against Escherichia coli at 50 ug; format: functional, organism-based; how it was run: as §1
[7] = system: Huh-7; experiment: Cytotoxicity against human HuH7 cells; format: functional
How it was run: (§2)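 Cytotoxicity run to NCI standards on the human tumour lines HM02 (stomach carcinoma), HepG2 (liver carcinoma) and Huh7 (liver carcinoma with mutated p53).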

[8] = system: HepG2; experiment: Cytotoxicity against human HepG2 cells; format: functional; how it was run: as §2
[9] = Cytotoxicity against human HM02 cells; format: functional; how it was run: as §2

For COc1ccc(Cc2[nH]c(=N)n(C)c2Cc2cc(O)c(OC)c(O)c2)cc1, the Activity [1] was “inactive”, the Activity [2] was “inactive” and the Activity [3] was “inactive”. The Activity [4] was “inactive”, the Activity [5] was “inactive” and the Activity [6] was “inactive”.

With COc1ccc(Cc2[nH]c(=N)n(C)c2Cc2ccc(O)cc2)cc1 the Activity [1] was “inactive”, the Activity [2] was “inactive” and the Activity [3] was “inactive”. For the same compound, the Activity [4] was “inactive”, the Activity [5] was “inactive” and the Activity [6] was “inactive”.

For COc1ccc(Cc2cn(Cc3ccc(O)cc3)c(=N)n2C)cc1, the Activity [1] was “inactive”, the Activity [2] was “inactive” and the Activity [3] was “inactive”. The Activity [4] was “inactive”, the Activity [5] was “inactive” and the Activity [6] was “inactive”.

With COc1ccc(Cn2cc(Cc3ccc(OC)c(OC)c3)nc2/N=C2/NC(=O)N(C)C2=O)cc1 [ISONAAMIDINE E] the Activity [1] was “inactive”, the GI50 [7] was 1.3 µg/mL (≈ 2.8 µM) and the GI50 [8] was 7 µg/mL (≈ 15.1 µM). The Activity [2] was “inactive”, the Activity [3] was “inactive” and the Activity [4] was “inactive”. For the same compound, the Activity [5] was “inactive”, the GI50 [9] was 7 µg/mL (≈ 15.1 µM) and the Activity [6] was “inactive”.

With COc1ccc(Cn2cc(Cc3ccc(OC)c(OC)c3)nc2N)cc1 [ISONAAMINE C] the Activity [1] was “inactive”, the GI50 [7] was 2.1 µg/mL (≈ 5.94 µM) and the GI50 [8] was 2.2 µg/mL (≈ 6.22 µM). The Activity [2] was “inactive”, the Activity [3] was “inactive” and the Activity [4] was “inactive”. The Activity [5] was “inactive”, the GI50 [9] was 5.3 µg/mL (≈ 15 µM) and the Activity [6] was “inactive”.
